High-throughput results (PubChem BioAssay)
A selection: hits, their analogues and other compounds. The true share with any hit is near 9.8%.
Rad51 HR inh: blocks human Rad51 in homologous recombination; Q06609; hRad51 DNA strand exchange, fluorescence dequenching; inhibition, % at 10 µM; actives 0.085% (n = 200,000); AID 1385;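 active = inhibition above 40% at the single screening dose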;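 note: 0% = DMSO control wells and 100% = blanks with heterologous ssDNA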
Target sequence (Q06609 whole entry, looked up): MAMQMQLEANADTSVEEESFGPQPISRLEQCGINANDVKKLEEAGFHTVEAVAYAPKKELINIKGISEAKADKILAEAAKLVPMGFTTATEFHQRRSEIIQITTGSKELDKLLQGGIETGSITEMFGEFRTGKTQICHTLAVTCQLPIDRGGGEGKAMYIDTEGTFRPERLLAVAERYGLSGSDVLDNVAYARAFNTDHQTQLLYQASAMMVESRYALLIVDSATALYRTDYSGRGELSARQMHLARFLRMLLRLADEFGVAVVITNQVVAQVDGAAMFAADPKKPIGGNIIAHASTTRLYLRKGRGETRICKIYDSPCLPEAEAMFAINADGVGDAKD
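material = hRad51 filaments on single-stranded DNA | timing = filaments 15 min 37 °C, then compound 30 min | signal = FRET fluorescence dequenching, excitation 485 nm, emission 520 nm | benchmarks = control wells and blank wells on each plate | evaluation = percent inhibition relative to plate controls and blanks | compound = 10 µM final, single point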
Calpain2 inh: calpain II (pig) inhibition; purified calpain II, fluorogenic peptide substrate, 30 min; inhibition, % at 16 µM; actives 0.37% (n = 220,000); AID 1236;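 active = inhibition above about 50%, limit read from the data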
PMI act hi M6P: activators of human phosphomannose isomerase at near-saturating mannose 6-phosphate. actives 0.34% (n = 190,000). activation factor at 20 µM. P34949. AID 1216. coupled PMI enzyme assay, resazurin fluorescence, 20 min; stronger effect = higher value; 1 = untreated enzyme, 0 = substrate-free blank;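 active = activation factor of 2 or more at 20 µM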
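assay system = human phosphomannose isomerase with PGI, G6PDH, diaphorase coupling enzymes | quantity = 15 ng/mL PMI | incubation = enzyme reaction with compound 20 min at room temperature | medium = HEPES pH 7.4 buffer with MgCl2 and Tween-20 | compound dosing = one concentration, 20 µM, in 1% DMSO | measured by = Diaphorase-driven resazurin-to-resorufin fluorescence, excitation 544, emission 590 nm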
L major viab: reduces viability of Leishmania major promastigotes; resazurin fluorescence viability; actives 9% (n = 200,000); inhibition, % at 10 µM; in the data active = inhibition above about 50%;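 note: promastigotes grown with compound for 44 hours at 28 °C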
PMI activator: activators of human phosphomannose isomerase; P34949; purified human PMI, coupled resazurin fluorescence, 20 min; stronger effect = higher value; 1 = vehicle control, 0 substrate-free wells; activation factor at 20 µM; actives 0.005% (n = 190,000); AID 1214;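 active = activation factor of 2 or more at 20 µM, relative to plate controls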
WT yeast gro inh: growth inhibition of WT yeast, mitochondrial fusion screen | actives 2.1% (n = 190,000) | inhibition, % at 10 µM | AID 1362 | mitochondrial fusion phenotypic screen, WT strain; in the data active = inhibition above about 58%; tested in S. cerevisiae
Numbers without * were called inactive.

Results for CC(=O)Nc1cccc(C(=O)N/N=C/c2ccccc2F)c1 ?
Rad51 HR inh: -2; Calpain2 inh: 6; PMI act hi M6P: 1; L major viab: 83*; PMI activator: 1; WT yeast gro inh: -7

What do the screens show for `N=c1sccn1CC(=O)Nc1cc(Cl)ccc1Oc1ccccc1`?
Rad51 HR inh: 7; Calpain2 inh: -2; PMI act hi M6P: 1; L major viab: 100*; PMI activator: 0.9; WT yeast gro inh: -8

How did C/C(N)=C(/C#N)C(=O)CSc1nnc(Nc2cccc(C)c2)s1 do in these assays?
Rad51 HR inh: -1; Calpain2 inh: -27; PMI act hi M6P: 1; L major viab: 76*; PMI activator: 1.1; WT yeast gro inh: -15

How did Cc1nn2c(NCCCN(C)C)c3c(nc2c1-c1ccccc1)CCCC3 do in these assays?
Rad51 HR inh: -28; Calpain2 inh: 7

Results for C=C(C)C1CC=C(CN2CCC(O)CC2)CC1 (stereo not drawn) ?
Rad51 HR inh: -1; Calpain2 inh: -31; PMI act hi M6P: 1.1; L major viab: 93*; PMI activator: 1.1; WT yeast gro inh: -15

How did CNC(=S)N(Cc1cc2cc(C)cc(C)c2[nH]c1=O)C1CCCC1 do in these assays?
Rad51 HR inh: -5; Calpain2 inh: -12; PMI act hi M6P: 0.9; L major viab: 60*; PMI activator: 0.9; WT yeast gro inh: 22

What do the screens show for `N#CC(C#N)=Cc1ccc(OCC(=O)N2CCOCC2)cc1`?
Rad51 HR inh: 3; Calpain2 inh: -28; PMI act hi M6P: 0.9; L major viab: -1; PMI activator: 0.9; WT yeast gro inh: -6

What do the screens show for `CCc1nnc(N2C(=O)c3ccc(Oc4ccc([N+](=O)[O-])cc4)cc3C2=O)s1`?
Rad51 HR inh: 4; Calpain2 inh: -32; PMI act hi M6P: 1; L major viab: -8; PMI activator: 1; WT yeast gro inh: -18

What do the screens show for `CCC(C)n1c(OC)nc2c1c(=O)n(C)c(=O)n2C` (stereo not drawn)?
Rad51 HR inh: 4; Calpain2 inh: -12; PMI act hi M6P: 1.1; L major viab: -5; PMI activator: 1; WT yeast gro inh: -24

What do the screens show for `CCC(C)C(NC(=O)C1CCC(C)CC1)C(=O)Nc1ccc(OC)cc1OC` (stereo not drawn)?
Rad51 HR inh: 4; Calpain2 inh: 19; PMI act hi M6P: 1; L major viab: 15; PMI activator: 1; WT yeast gro inh: 7

Results for CN(C1=C(NC(=O)c2ccccc2)C(=O)c2ccccc2C1=O)C1CCS(=O)(=O)C1 (stereo not drawn) ?
Calpain2 inh: -25; PMI act hi M6P: 0.8; L major viab: 99*; PMI activator: 0.8; WT yeast gro inh: -1

Results for C=CCn1c(SCc2nc3cc(C(=O)OC)ccc3c(=O)[nH]2)nc2sc(CC)cc2c1=O ?
Rad51 HR inh: -5; Calpain2 inh: -98; PMI act hi M6P: 1.1; L major viab: 59*; PMI activator: 1; WT yeast gro inh: 2

Results for CCc1ccc(C(=O)NNC(=O)OC)cc1 ?
Rad51 HR inh: 1; Calpain2 inh: -20; PMI act hi M6P: 1; L major viab: 1; PMI activator: 1; WT yeast gro inh: -1

How did Cc1ccc(Cn2c(=O)c3ccccc3n3c(CCC(=O)O)nnc23)cc1 do in these assays?
Rad51 HR inh: -1; L major viab: -6; WT yeast gro inh: 4

How did COc1cccc(Nc2nnc(SCC(=O)N(CC(C)C)CC(C)C)s2)c1 do in these assays?
Rad51 HR inh: -8; Calpain2 inh: 16; PMI act hi M6P: 0.8; L major viab: 99*; PMI activator: 0.8; WT yeast gro inh: 6

What do the screens show for `O=C(N=Nc1c(O)[nH]c2ccccc12)c1cccc(S(=O)(=O)N2CCCCC2)c1`?
Rad51 HR inh: 5; Calpain2 inh: 18; PMI act hi M6P: 1; L major viab: 61*; PMI activator: 0.9; WT yeast gro inh: -12

How did CC(C)[C@H](NS(=O)(=O)c1ccc2c(c1)OCCO2)C(=O)OCC(=O)Nc1ccccc1Cl do in these assays?
Rad51 HR inh: 1; Calpain2 inh: 12; PMI act hi M6P: 0.9; L major viab: 66*; PMI activator: 0.8; WT yeast gro inh: -12
